The source made the active and inactive calls. No cut-off for these calls is given here. A value given as a limit tells only on which side of the number the result lay.

Test [1] deals with Acinetobacter baumannii. Briefly: Potentiation of colistin-induced antibacterial activity against Acinetobacter baumannii ATCC 15308 assessed as colistin MIC at 50 uM incubated for 20 hrs by susceptibility testing (reference value: 0.25 to 0.5 ug/ml). Format: functional. Summed up: (§1)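 Colistin MIC by broth microdilution in cation-adjusted Mueller-Hinton broth, log-phase cells at final 5×10^5 cfu/mL. Two-fold colistin dilutions in duplicate with sulfonamide at final 0.05 mM (from 10 mM DMSO stock); 20 h at 37 °C. OD550 read. MIC taken as the lowest colistin level reducing growth ≥80% versus growth control. At least two replicates.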

The test system of test [2] is Acinetobacter baumannii. Briefly: Antimicrobial activity against Acinetobacter baumannii ATCC 15308 assessed as microbial growth inhibition at 50 uM incubated for 20 hrs by broth microdilution method. Format: functional, organism-based. Summed up:
(§2)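 Overnight cultures in cation-adjusted Mueller-Hinton broth, subcultured 1:100; log-phase cells at final 1×10^5 cfu/mL exposed to sulfonamide at final 0.05 mM (from 10 mM DMSO stock) for 20 h at 37 °C. OD550 read after shaking. Growth expressed as percent of 0.5% DMSO control wells. Screened at least twice.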

Test [3] deals with Burkholderia cepacia. Put plainly: Potentiation of colistin-induced antibacterial activity against Burkholderia cepacia R6193 assessed as colistin MIC at 50 uM incubated for 20 hrs by susceptibility testing (Rvb > 256 ug/ml). Format: functional. Put shortly:
as §1

In test [4] the test system is Burkholderia cenocepacia. Briefly: Potentiation of colistin-induced antibacterial activity against Burkholderia cenocepacia 289 assessed as colistin MIC at 50 uM incubated for 20 hrs by susceptibility testing (Rvb > 256 ug/ml). Format: functional. Summed up:
as §1

For test [5], the system named is Pseudomonas aeruginosa. Briefly: Potentiation of colistin-induced antibacterial activity against Pseudomonas aeruginosa assessed as colistin MIC at 50 uM incubated for 20 hrs by susceptibility testing (reference value: 1 to 2 ug/ml). Format: functional. Put shortly: as §1
The subject of test [6] is Acinetobacter baumannii. Briefly: Inhibition of biofilm formation in Acinetobacter baumannii ATCC 15308 at 0.05 mM incubated for 24 hrs by crystal violet method relative to control. Format: functional. The note with it: ATCC 15308, 24 h. Summed up: (§3)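 Crystal violet assay in LB: log-phase bacteria at final 1×10^5 cfu/mL with sulfonamide at final 0.05 mM, 24 h at 37 °C. Biomass read at OD620, then wells washed, biofilm heat-fixed 65 °C 15 min, stained 0.1% crystal violet 15 min, dye eluted in 30% acetic acid, OD550 read. Neat DMSO control taken as 100%. Duplicates, at least two independent experiments; one-way ANOVA.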

Test [7] concerns Burkholderia multivorans. Put plainly: Potentiation of colistin-induced antibacterial activity against Burkholderia multivorans B10 assessed as colistin MIC at 50 uM incubated for 20 hrs by susceptibility testing (Rvb > 128 ug/ml). Format: functional. Summed up: as §1
The subject of test [8] is Pseudomonas aeruginosa. Put plainly: Antimicrobial activity against Pseudomonas aeruginosa PAO1 assessed as microbial growth inhibition at 50 uM incubated for 20 hrs by broth microdilution method. Format: functional, organism-based. Put shortly: as §2
(Dilution methods test growth across graded concentrations, often in twofold steps.)

Test [9] has as its system Escherichia coli. Put plainly: Antimicrobial activity against Escherichia coli ATCC 9637 assessed as microbial growth inhibition at 50 uM incubated for 20 hrs by broth microdilution method. Format: functional, organism-based. Put shortly:
as §2

The subject of test [10] is Stenotrophomonas maltophilia. Briefly: Potentiation of colistin-induced antibacterial activity against Stenotrophomonas maltophilia K279a assessed as colistin MIC at 50 uM incubated for 20 hrs by susceptibility testing (reference value: 2 to 8 ug/ml). Format: functional. Summed up:
as §1

Test [11] concerns Escherichia coli. Briefly: Potentiation of colistin-induced antibacterial activity against Escherichia coli ATCC 9637 assessed as colistin MIC at 50 uM incubated for 20 hrs by susceptibility testing (reference value: 0.125 to 0.25 ug/ml). It is filed as functional. Put shortly:
as §1

Test [12] concerns Stenotrophomonas maltophilia. Briefly: Inhibition of biofilm formation in Stenotrophomonas maltophilia K279a clinical isolate of rpf-1 subpopulation at 0.05 mM incubated for 24 hrs by crystal violet method. Format: functional, organism-based. Summed up:
as §3

Test [13] has as its system Pseudomonas aeruginosa. Briefly: Inhibition of biofilm formation in Pseudomonas aeruginosa PAO1 at 0.05 mM incubated for 24 hrs by crystal violet method. Format: functional, organism-based. Summed up: as §3
The subject of test [14] is Burkholderia multivorans. Put plainly: Inhibition of biofilm formation in Burkholderia multivorans B10 at 0.05 mM incubated for 24 hrs by crystal violet method relative to control. It is filed as functional. Conditions: B10, 24 h. Put shortly: as §3
The subject of test [15] is Escherichia coli. Briefly: Inhibition of biofilm formation in Escherichia coli ATCC 9637 at 0.05 mM incubated for 24 hrs by crystal violet method relative to control. Format: functional. Conditions: ATCC 9637, 24 h. Put shortly:
as §3

With `CCCCCCCCC/C=C\C(=O)O`, the MIC (in general, the lowest concentration found to suppress growth) was 0.125 µg/mL in [1]; above 256 µg/mL in test [3]; above 256 µg/mL in test [4]; 1 µg/mL in [5]; above 128 µg/mL in [7]; 0.5 µg/mL in [10]. The MIC in test [11] worked out at 0.063 µg/mL. In addition, the “growth inhibition (GI)” value in test [2], in test [8] and in [9] was “inactive” throughout. In addition, in [6], 50 µM produced 38% inhibition. In addition, the inhibition result in [12] and in [13] was “inactive” throughout.
For `CCCCCCCCCc1ccccc1C(=O)NS(=O)(=O)c1ccc(C(C)(C)C)cc1`, the MIC is 0.5 µg/mL in test [1]; above 256 µg/mL in test [3]; above 256 µg/mL in test [4]; 1 µg/mL in test [5]; above 128 µg/mL in test [7]; 4 µg/mL in test [10]. In [11], the MIC came out at 0.5 µg/mL. The “growth inhibition (GI)” value in [2], in test [8] and in test [9] was “inactive” throughout. The inhibition (as a rule, the change of the read-out against control, counted positive when it falls) at 50 µM in test [14] is above 35%. The inhibition result in [12] and in [13] was “inactive” in each case.
In the case of `CCCCCCCCCc1ccccc1C(=O)NS(=O)(=O)c1cccc(F)c1`, the MIC in test [1] was 0.25 µg/mL; in [3], above 256 µg/mL; in [4], above 256 µg/mL; in test [5], 1 µg/mL; in [7], above 128 µg/mL; in test [10], 0.5 µg/mL. For the same compound, the MIC in test [11] stood at 0.25 µg/mL. Further, the “growth inhibition (GI)” value in [2], in [8] and in test [9] was “inactive” in each case. In test [6], this compound came in with an inhibition at 50 µM of 27%. Further, the inhibition entry in test [12] and in test [13] was “inactive” each time.
In the case of `CCCCCCCCCc1ccccc1C(=O)NS(=O)(=O)c1ccc(Cl)cc1`, the MIC in test [1] was 1 µg/mL; in test [3] it was above 256 µg/mL; in test [4] it was above 256 µg/mL; in test [5], 4 µg/mL; in test [7], above 128 µg/mL; in [10], 2 µg/mL. For the same compound, the MIC in test [11] was 1 µg/mL. In addition, the “growth inhibition (GI)” value in test [2], in test [8] and in test [9] was “inactive” each time. Further, the results for the inhibition at 50 µM in test [15] and in test [14] were 59% and 47%, respectively. Moreover, the inhibition result in test [12] and in [13] was “inactive” each time.
Regarding `CCCCCCCCCc1ccccc1C(=O)NS(=O)(=O)C1CC1`, the MIC is 0.125 µg/mL in [1]; above 256 µg/mL in [3]; above 256 µg/mL in test [4]; 1 µg/mL in test [5]; above 128 µg/mL in [7]; 1 µg/mL in test [10]. Further, in test [11], the MIC came to 0.125 µg/mL. The “growth inhibition (GI)” value in test [2], in test [8] and in test [9] was “inactive” each time. For the same compound, the inhibition entry in test [12] and in test [13] was “inactive” in each case.
Turning to `CCCCCCCCCc1ccccc1C(=O)NS(=O)(=O)CCC(F)(F)F`, the MIC in [1] was 0.25 µg/mL; in test [3], above 256 µg/mL; in [4], above 256 µg/mL; in test [5], 1 µg/mL; in test [7], above 128 µg/mL; in [10] it was 0.5 µg/mL. Also, the MIC in test [11] is 0.25 µg/mL. Moreover, the “growth inhibition (GI)” value in test [2], in test [8] and in test [9] was “inactive” in each case. The inhibition entry in test [12] and in [13] was “inactive” throughout.
For `CCCCCCCCCc1ccccc1C(=O)NS(=O)(=O)c1ccccc1Br`, the MIC in [1] is 0.5 µg/mL; in test [3] it was above 256 µg/mL; in test [4], above 256 µg/mL; in [5] it was 1 µg/mL; in test [7] it was above 128 µg/mL; in test [10], 0.5 µg/mL. Moreover, the MIC in [11] is 0.5 µg/mL. In addition, the “growth inhibition (GI)” value in [2], in test [8] and in test [9] was “inactive” each time. Besides, the inhibition at 50 µM in test [6] was 30%; in test [15] it was 43%; in [14] it was 38%. For the same compound, the inhibition result in test [12] and in test [13] was “inactive” throughout.
With `CCCCCCCCCc1ccccc1C(=O)NS(=O)(=O)c1ccc([N+](=O)[O-])cc1`, the MIC in [1] is 0.5 µg/mL; in test [3], above 256 µg/mL; in test [4], above 256 µg/mL; in test [5] it was 2 µg/mL; in test [7] it was above 128 µg/mL; in [10], 1 µg/mL. For the same compound, the minimum inhibitory concentration (MIC) in [11] stood at 0.5 µg/mL. The “growth inhibition (GI)” value in [2], in [8] and in test [9] was “inactive” in each case. Besides, the inhibition at 50 µM in test [6] turned out to be 50%. Further, the inhibition entry in test [12] and in test [13] was “inactive” each time.
On to `CCCCCCCCCc1ccccc1C(=O)NS(=O)(=O)c1ccccc1F`, for which the MIC in [1] was 0.25 µg/mL; in test [3], above 256 µg/mL; in test [4], above 256 µg/mL; in [5], 1 µg/mL; in [7], above 128 µg/mL; in test [10], 1 µg/mL. In addition, the MIC in test [11] worked out at 0.25 µg/mL. Moreover, the “growth inhibition (GI)” value in test [2], in [8] and in test [9] was “inactive” in each case. For the same compound, the inhibition at 50 µM in test [6] is 27%. The inhibition result in test [12] and in [13] was “inactive” throughout.
As for `CCCCCCCCCc1ccccc1C(=O)NS(=O)(=O)c1ccc(F)cc1`, the MIC in test [1] is 0.25 µg/mL; in test [3], above 256 µg/mL; in [4], above 256 µg/mL; in [5] it was 1 µg/mL; in test [7], above 128 µg/mL; in test [10], 0.5 µg/mL. Also, the MIC in test [11] was determined as 0.5 µg/mL. The “growth inhibition (GI)” value in test [2], in test [8] and in test [9] was “inactive” throughout. Moreover, the inhibition at 50 µM in test [6] came to 25%; in test [15], 22%; in test [14], 27%. The inhibition entry in test [12] and in [13] was “inactive” each time.
As for `CCCCCCCCCc1ccccc1C(=O)NS(=O)(=O)c1ccc(OC)cc1`, the minimal inhibitory concentration (MIC) in test [1] is 0.25 µg/mL; in [3] it was above 256 µg/mL; in test [4], above 256 µg/mL; in [5], 1 µg/mL; in test [7], above 128 µg/mL; in test [10], 1 µg/mL. In test [11], the MIC was determined as 0.25 µg/mL. The “growth inhibition (GI)” value in test [2], in test [8] and in [9] was “inactive” in each case. In test [6], this compound returned an inhibition at 50 µM of 41%. Further, the inhibition entry in test [12] and in [13] was “inactive” throughout.
For `CCCCCCCCCc1ccccc1C(=O)NS(=O)(=O)c1ccccc1`, the MIC in test [1] was 0.25 µg/mL; in [3], above 256 µg/mL; in test [4], above 256 µg/mL; in test [5], 1 µg/mL; in [7] it was above 128 µg/mL; in test [10] it was 0.5 µg/mL. Besides, the MIC in [11] turned out to be 0.25 µg/mL. In addition, the “growth inhibition (GI)” value in test [2], in [8] and in [9] was “inactive” each time. Also, the inhibition result in test [12] and in test [13] was “inactive” each time.
